Key:
[1] = tested on: HEL; test: The compound was tested for antiviral activity by measuring the concentration required to reduce plaque formation against Varicella zoster TK+YS strain; type: functional, cell-based; details: Homo sapiens
How it was run: (§1)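 Plaque reduction in human embryonic lung cells with 20 PFU virus input. EC50 is the concentration that cuts plaque formation by 50%.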

[2] = tested on: Hef522 normal fibroblasts (human); test: The compound was tested for growth inhibitory activity against normal fibroblast (Hef522)
[3] = tested on: HEL; test: The compound was tested for antiviral activity by measuring the concentration required to reduce plaque formation against Varicella zoster TK-(deficient) YS/R strain; type: functional, cell-based; details: Homo sapiens; how it was run: as §1
[4] = tested on: MIA PaCa-2; test: The compound was tested for growth inhibitory activity against MiaPaCa2 tumor cell lines; type: functional, cell-based; details: Homo sapiens
How it was run: (§2)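 Monolayer cells in DMEM with 10% FBS, 2 mM glutamine, penicillin/streptomycin, 37 °C, 5% CO2, plated at 1.5 × 10^4/mL (HeLa, Hep2, MCF7, MiaPaCa2) or 2 × 10^4/mL (Hef522). MTT read-out, percent growth versus untreated controls. Mean of three parallel samples in three experiments; IC50 reported.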

[5] = tested on: HEL; test: The compound was tested for antiviral activity by measuring the concentration required to reduce plaque formation against cytomegalo virus AD-169 strain; type: functional, cell-based; details: Homo sapiens; how it was run: as §1
[6] = tested on: HEL; test: The compound was tested for antiviral activity by measuring the concentration required to reduce plaque formation against cytomegalo virus Davis strain; type: functional, cell-based; details: Homo sapiens; how it was run: as §1
[7] = tested on: MCF7; test: The compound was tested for growth inhibitory activity against MCF-7 tumor cell lines; type: functional, cell-based; details: Homo sapiens; how it was run: as §2
[8] = tested on: HeLa; test: The compound was tested for growth inhibitory activity against HeLa tumor cell lines; type: functional, cell-based; details: Homo sapiens; how it was run: as §2
[9] = tested on: FM3A; test: The compound was tested for growth inhibitory activity against FM3A/0 tumor cell lines; type: functional, cell-based; details: Mus musculus
[10] = tested on: HEp-2; test: The compound was tested for growth inhibitory activity against Hep2 tumor cell lines; type: functional, cell-based; details: Homo sapiens; how it was run: as §2
[11] = tested on: L1210; test: The compound was tested for growth inhibitory activity against L1210/0 tumor cell lines; type: functional, cell-based; details: Mus musculus
[12] = tested on: HEL; test: Minimum cytotoxic concentration that causes a microscopically detectable alteration of cell morphology in human embryonic lung cells; type: functional, cell-based
How it was run: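 Human embryonic lung cells checked under the microscope. Minimum concentration producing a detectable change in cell morphology.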

[13] = tested on: HEL; test: The compound was tested for antiviral activity by measuring the concentration required to reduce plaque formation against Varicella zoster TK-(deficient) 07/1 strain; type: functional, cell-based; details: Homo sapiens; how it was run: as §1
[14] = tested on: HEL; test: The compound was tested for cytotoxic concentration required to reduce human embryonic lung cell growth by 50%; type: functional, cell-based
How it was run: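 Human embryonic lung cell growth measured. Value is the concentration reducing cell growth by 50%.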

[15] = tested on: CCRF-CEM; test: The compound was tested for growth inhibitory activity against CEM/0 tumor cell lines; type: functional, cell-based; details: Homo sapiens
[16] = tested on: MOLT-4; test: The compound was tested for growth inhibitory activity against Molt4/C8 tumor cell lines; type: functional, cell-based; details: Homo sapiens
[17] = tested on: HEL; test: The compound was tested for antiviral activity by measuring the concentration required to reduce plaque formation against Varicella zoster TK+OKA strain; type: functional, cell-based; details: Homo sapiens; how it was run: as §1

| IC50 [1] | IC50 [3] | IC50 [4] | IC50 [5] | IC50 [6] | IC50 [7] | IC50 [8] | IC50 [11] | IC50 [13] | IC50 [15] | IC50 [16] | IC50 [17] | Structure (SMILES) | IC50 [2] | IC50 [9] | IC50 [10] | MCC [12] | IC50 [14] |
| --- | --- | --- | --- | --- | --- | --- | --- | --- | --- | --- | --- | --- | --- | --- | --- | --- | --- |
| 1.5 µM | 0.6 µM | > 100 µM | > 0.5 µM | > 0.5 µM | > 100 µM | 70 µM | 110 µM | 2.8 µM | 5.8 µM | 3.9 µM | 1.2 µM | O=C1O/C(=C\Cn2cnc3c(-n4cccc4)ncnc32)C(OCc2ccccc2)=C1OCc1ccccc1 | > 100 µM | > 200 µM | > 100 µM | 20 µM | 4 µM |
| 3.8 µM | 2.7 µM | 40 µM | 3.5 µM | 3.5 µM | 60 µM | 40 µM | 5.1 µM | 3.5 µM | 15.1 µM | 10.9 µM | 2.6 µM | O=C1O/C(=C\Cn2cc(F)c(=O)[nH]c2=O)C(OCc2ccccc2)=C1OCc1ccccc1 | 40 µM | 3.4 µM | 20 µM | 20 µM | 9 µM |
| > 2 µM | 1 µM | 80 µM | > 2 µM | > 2 µM | 40 µM | 30 µM | 7.5 µM | > 2 µM | 3.5 µM | 3.9 µM | 1.3 µM | O=C1O/C(=C\Cn2cc(Br)c(=O)[nH]c2=O)C(OCc2ccccc2)=C1OCc1ccccc1 | 30 µM | 17.1 µM | 90 µM | 5 µM | 3 µM |
| > 5 µM | 3.8 µM | 40 µM | > 5 µM | > 5 µM | > 100 µM | 30 µM | 4.1 µM | > 5 µM | 4.4 µM | 6.8 µM | 5 µM | O=C1O/C(=C/Cn2cnc3ncnc(Cl)c32)C(OCc2ccccc2)=C1OCc1ccccc1 | 20 µM | 11.4 µM | 60 µM | 20 µM | 20 µM |
| > 2 µM | 1 µM | 40 µM | > 2 µM | > 2 µM | 60 µM | 40 µM | 12.2 µM | > 2 µM | 6 µM | 6.1 µM | 1.3 µM | O=C1O/C(=C\Cn2cc(Cl)c(=O)[nH]c2=O)C(OCc2ccccc2)=C1OCc1ccccc1 | 30 µM | 16.9 µM | 20 µM | 5 µM | 3 µM |
| > 5 µM | > 5 µM | 60 µM | > 5 µM | > 5 µM | 40 µM | 30 µM | 11.6 µM | > 5 µM | 15.9 µM | 14.8 µM | > 5 µM | O=C1O/C(=C\Cn2cnc3c(Cl)ncnc32)C(OCc2ccccc2)=C1OCc1ccccc1 | 50 µM | 16.4 µM | 60 µM | 20 µM | 8 µM |
| 1.4 µM | 1 µM | 80 µM | > 2 µM | > 2 µM | 70 µM | 30 µM | 7.5 µM | > 2 µM | 3.3 µM | 3.9 µM | 1.3 µM | O=C1O/C(=C\Cn2cc(I)c(=O)[nH]c2=O)C(OCc2ccccc2)=C1OCc1ccccc1 | 40 µM | 22.6 µM | 10 µM | 5 µM | 3 µM |
| 3.4 µM | 1.8 µM | 30 µM | 3.5 µM | 3.5 µM | 20 µM | 50 µM | 12.9 µM | 3.4 µM | 13 µM | 4.8 µM | 3 µM | O=C1O/C(=C\Cn2ccc(=O)[nH]c2=O)C(OCc2ccccc2)=C1OCc1ccccc1 | 50 µM | 17.7 µM | 40 µM | 20 µM | 5 µM |
| 0.5 µM | 0.3 µM | 30 µM | > 0.5 µM | 0.4 µM | 40 µM | 20 µM | 2 µM | 0.5 µM | 1.6 µM | 0.9 µM | 0.3 µM | O=C1O/C(=C\Cn2cc(C(F)(F)F)c(=O)[nH]c2=O)C(OCc2ccccc2)=C1OCc1ccccc1 | 60 µM | 3.6 µM | 40 µM | 2 µM | 1 µM |
| 0.78 µM | 12 µM | – | – | – | – | – | – | 17 µM | – | – | 0.16 µM | Nc1nc2c(ncn2COCCO)c(=O)[nH]1 [ACYCLOVIR] | – | – | – | > 50 µM | > 100 µM |
| – | – | – | 1 µM | 5 µM | – | – | – | – | – | – | – | Nc1nc2c(ncn2COC(CO)CO)c(=O)[nH]1 [GANCICLOVIR] | – | – | – | > 50 µM | > 50 µM |

| Structure (SMILES) | IC50 [1] | IC50 [3] | IC50 [4] | IC50 [5] | IC50 [6] | IC50 [7] | IC50 [8] | IC50 [11] | IC50 [13] | IC50 [15] | IC50 [16] | IC50 [17] | IC50 [2] | IC50 [9] | IC50 [10] | MCC [12] | IC50 [14] |
| --- | --- | --- | --- | --- | --- | --- | --- | --- | --- | --- | --- | --- | --- | --- | --- | --- | --- |
| O=c1[nH]c(=O)n([C@H]2C[C@H](O)[C@@H](CO)O2)cc1/C=C/Br [BRIVUDINE] | 0.005 µM | > 50 µM | – | – | – | – | – | – | > 50 µM | – | – | 0.001 µM | – | – | – | > 50 µM | > 100 µM |

Source: ChEMBL document CHEMBL1132303, “Novel pyrimidine and purine derivatives of L-ascorbic acid: synthesis and biological evaluation” (J Med Chem, 1999)
